Test results published in ChEMBL document CHEMBL5030506 (J Med Chem, 2021).
Calls of active or inactive are those of the source. The calls are words filed in the database; no cut-off is given here.

Tests used:
HEK293T [1] = assay: Inhibition of FLAG-tagged PRMT6 V86K/D88A mutant (unknown origin) expressed in HEK293T assessed as reduction in H4R3me2a level measured after 20 hrs by SDS gel electrophoresis relative to control; assay type: cell-based; details: Homo sapiens
Summary of the method: (§1)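 HEK293T cells were grown in DMEM with 10% FBS and penicillin/streptomycin. The next day they were transfected with FLAG-PRMT6 or the V86K/D88A mutant (1 μg DNA per well). After 4 h, medium was replaced with titrated compound for 20 h. Cells were lysed in benzonase-containing buffer, SDS was added to 1%, and lysates were western blotted for H3R2me2a or H4R3me2a, total H3/H4 and FLAG, with infrared detection at 800/700 nm.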

[2] = target: Histone-lysine N-methyltransferase KMT5C (Homo sapiens) (UniProt Q86Y97); assay: Inhibition of SUV420H2 (unknown origin) at 1 to 10 uM; details: dose 1-10 µM
Summary of the method: (§2)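 Part of a 33-methyltransferase selectivity panel covering 8 PRMTs, 21 PKMTs, 3 DNMTs and 1 RNA methyltransferase. Each compound was tested at 1 μM and at 10 μM, with n = 3.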

[3] = target: Histone-lysine N-methyltransferase ASH1L (Homo sapiens) (UniProt Q9NR48); assay: Inhibition of ASH1L (unknown origin) at 1 to 10 uM; details: dose 1-10 µM; summary of the method: as §2
[4] = target: DNA (cytosine-5)-methyltransferase 3A (Homo sapiens) (UniProt Q9Y6K1); assay: Inhibition of DNMT3A (unknown origin) at 1 to 10 uM; details: dose 1-10 µM; summary of the method: as §2
MCF7 = assay: Cytotoxicity against MCF7 cells at up to 10 uM measured after 3 days by CCK8 assay; assay type: cell-based; details: human, mcf7, 72 h, time 3 day
Summary of the method: (§3)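 Cells (1 × 10^4 per well) were seeded and, after 24 h, exposed for 3 days to serially diluted compound starting at 10 μM. CCK-8 (WST-8) reagent was then added for 4 h at 37 °C, and absorbance was read at 450 nm. Values are the average ± SD of three replicate experiments.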

[5] = target: Histone-lysine N-methyltransferase NSD2 (Homo sapiens) (UniProt O96028); assay: Inhibition of NSD2 (unknown origin) at 1 to 10 uM; details: dose 1-10 µM; summary of the method: as §2
PNT2 = assay: Cytotoxicity against PNT2 cells at up to 10 uM measured after 3 days by CCK8 assay; assay type: cell-based; details: human, pnt2, 72 h, time 3 day; summary of the method: as §3
[6] = target: DNA (cytosine-5)-methyltransferase 1 (Homo sapiens) (UniProt P26358); assay: Inhibition of DNMT1 (unknown origin) at 1 to 10 uM; details: dose 1-10 µM; summary of the method: as §2
HEK293T [7] = assay: Inhibition of FLAG-tagged PRMT6 V86K/D88A mutant (unknown origin) expressed in HEK293T assessed as reduction in H3R2me2a level measured after 20 hrs by SDS gel electrophoresis relative to control; assay type: cell-based; details: Homo sapiens; summary of the method: as §1
[8] = target: Histone-lysine N-methyltransferase SETD7 (Homo sapiens) (UniProt Q8WTS6); assay: Inhibition of SETD7 (unknown origin) at 1 to 10 uM; details: dose 1-10 µM; summary of the method: as §2
[9] = target: N-lysine methyltransferase SMYD2 (Homo sapiens) (UniProt Q9NRG4); assay: Inhibition of SMYD2 (unknown origin) at 1 to 10 uM; details: dose 1-10 µM; summary of the method: as §2
[10] = target: Histone-lysine N-methyltransferase EHMT2 (Homo sapiens) (UniProt Q96KQ7); assay: Inhibition of G9a (unknown origin) at 1 to 10 uM; details: dose 1-10 µM; summary of the method: as §2
[11] = target: Histone-lysine N-methyltransferase 2A (Homo sapiens) (UniProt Q03164); assay: Inhibition of MLL1 (unknown origin) at 1 to 10 uM; details: dose 1-10 µM; summary of the method: as §2
[12] = target: Histone-lysine N-methyltransferase 2C (Homo sapiens) (UniProt Q8NEZ4); assay: Inhibition of MLL3 (unknown origin) at 1 to 10 uM; details: dose 1-10 µM; summary of the method: as §2
[13] = target: Protein arginine N-methyltransferase 5 (Homo sapiens) (UniProt O14744); assay: Inhibition of PRMT5 (unknown origin) at 1 to 10 uM; details: dose 1-10 µM; summary of the method: as §2
HEK-293T [14] = assay: Cytotoxicity against HEK293T cells at up to 10 uM measured after 3 days by CCK8 assay; assay type: cell-based; details: human, 72 h, time 3 day; summary of the method: as §3
[15] = target: Histone-lysine N-methyltransferase PRDM9 (Homo sapiens) (UniProt Q9NQV7); assay: Inhibition of PRDM9 (unknown origin) at 1 to 10 uM; details: dose 1-10 µM; summary of the method: as §2
[16] = target: Protein arginine N-methyltransferase 3 (Homo sapiens) (UniProt O60678); assay: Inhibition of PRMT3 (unknown origin) at 1 to 10 uM; details: dose 1-10 µM; summary of the method: as §2
[17] = target: Protein arginine N-methyltransferase 1 (Homo sapiens) (UniProt Q99873); assay: Inhibition of PRMT1 (unknown origin) at 1 to 10 uM; details: dose 1-10 µM; summary of the method: as §2
[18] = target: Protein arginine N-methyltransferase 7 (Homo sapiens) (UniProt Q9NVM4); assay: Inhibition of PRMT7 (unknown origin) at 1 to 10 uM; details: dose 1-10 µM; summary of the method: as §2
[19] = target: Histone-lysine N-methyltransferase, H3 lysine-36 specific (Homo sapiens) (UniProt Q96L73); assay: Inhibition of NSD1 (unknown origin) at 1 to 10 uM; details: dose 1-10 µM; summary of the method: as §2
[20] = target: RNA 5'-monophosphate methyltransferase (Homo sapiens) (UniProt Q7Z5W3); assay: Inhibition of BCDIN3D (unknown origin) at 1 to 10 uM; details: dose 1-10 µM; summary of the method: as §2
[21] = target: Histone-lysine N-methyltransferase, H3 lysine-79 specific (Homo sapiens) (UniProt Q8TEK3); assay: Inhibition of DOT1L (unknown origin) at 1 to 10 uM; details: dose 1-10 µM; summary of the method: as §2
[22] = target: Protein arginine N-methyltransferase 8 (Homo sapiens) (UniProt Q9NR22); assay: Inhibition of PRMT8 (unknown origin) at 1 to 10 uM; details: dose 1-10 µM; summary of the method: as §2
[23] = target: Histone-lysine N-methyltransferase SETD2 (Homo sapiens) (UniProt Q9BYW2); assay: Inhibition of SETD2 (unknown origin) at 1 to 10 uM; details: dose 1-10 µM; summary of the method: as §2
[24] = target: Histone-lysine N-methyltransferase EZH2 (Homo sapiens) (UniProt Q15910); assay: Inhibition of PRC2 (unknown origin) at 1 to 10 uM; details: dose 1-10 µM; summary of the method: as §2
[25] = target: Histone-lysine N-methyltransferase SUV39H1 (Homo sapiens) (UniProt O43463); assay: Inhibition of SUV39H1 (unknown origin) at 1 to 10 uM; details: dose 1-10 µM; summary of the method: as §2
[26] = target: Histone-lysine N-methyltransferase SUV39H2 (Homo sapiens) (UniProt Q9H5I1); assay: Inhibition of SUV39H2 (unknown origin) at 1 to 10 uM; details: dose 1-10 µM; summary of the method: as §2
[27] = target: Histone-lysine N-methyltransferase EHMT1 (Homo sapiens) (UniProt Q9H9B1); assay: Inhibition of GLP (unknown origin) at 1 to 10 uM; details: dose 1-10 µM; summary of the method: as §2
[28] = target: Histone-arginine methyltransferase CARM1 (Homo sapiens) (UniProt Q86X55); assay: Inhibition of PRMT4 (unknown origin) at 1 to 10 uM; details: dose 1-10 µM; summary of the method: as §2
[29] = target: Protein arginine N-methyltransferase 9 (Homo sapiens) (UniProt Q6P2P2); assay: Inhibition of PRMT9 (unknown origin) at 1 to 10 uM; details: dose 1-10 µM
[30] = target: DNA (cytosine-5)-methyltransferase 3B (Homo sapiens) (UniProt Q9UBC3); assay: Inhibition of DNMT3B (unknown origin) at 1 to 10 uM; details: dose 1-10 µM; summary of the method: as §2
[31] = target: N-lysine methyltransferase KMT5A (Homo sapiens) (UniProt Q9NQR1); assay: Inhibition of SETD8 (unknown origin) at 1 to 10 uM; details: dose 1-10 µM; summary of the method: as §2
[32] = target: Histone-lysine N-methyltransferase SMYD3 (Homo sapiens) (UniProt Q9H7B4); assay: Inhibition of SMYD3 (unknown origin) at 1 to 10 uM; details: dose 1-10 µM; summary of the method: as §2
[33] = target: Histone-lysine N-methyltransferase NSD3 (Homo sapiens) (UniProt Q9BZ95); assay: Inhibition of NSD3 (unknown origin) at 1 to 10 uM; details: dose 1-10 µM; summary of the method: as §2
[34] = target: Histone-lysine N-methyltransferase KMT5B (Homo sapiens) (UniProt Q4FZB7); assay: Inhibition of SUV420H1 (unknown origin) at 1 to 10 uM; details: dose 1-10 µM; summary of the method: as §2
[35] = target: Histone-lysine N-methyltransferase SETDB1 (Homo sapiens) (UniProt Q15047); assay: Inhibition of SETDB1 (unknown origin) at 1 to 10 uM; details: dose 1-10 µM; summary of the method: as §2
HEK-293T [36] = assay: Cytotoxicity against HEK293T cells at 30 uM measured after 20 hrs by Western blot analysis; details: human
[37] = Inhibition of PRMT6 mutant 17 (unknown origin) using biotinylated H4(1 to 24) peptide as substrate preincubated for 20 mins in presence of [3H]SAM followed by substrate addition by scintillation proximity assay; parameters: species or system Homo sapiens
[38] = Inhibition of PRMT6 mutant 20 (unknown origin) using biotinylated H4(1 to 24) peptide as substrate preincubated for 20 mins in presence of [3H]SAM followed by substrate addition by scintillation proximity assay; parameters: species or system Homo sapiens
[39] = Inhibition of PRMT6 mutant 19 (unknown origin) using biotinylated H4(1 to 24) peptide as substrate preincubated for 20 mins in presence of [3H]SAM followed by substrate addition by scintillation proximity assay; parameters: species or system Homo sapiens
[40] = target: Protein arginine N-methyltransferase 6 (Homo sapiens, UniProt Q96LA8); assay: Inhibition of PRMT6 (unknown origin)

Histone-lysine N-methyltransferase SETD7 (Homo sapiens), sequence (Q8WTS6 whole entry): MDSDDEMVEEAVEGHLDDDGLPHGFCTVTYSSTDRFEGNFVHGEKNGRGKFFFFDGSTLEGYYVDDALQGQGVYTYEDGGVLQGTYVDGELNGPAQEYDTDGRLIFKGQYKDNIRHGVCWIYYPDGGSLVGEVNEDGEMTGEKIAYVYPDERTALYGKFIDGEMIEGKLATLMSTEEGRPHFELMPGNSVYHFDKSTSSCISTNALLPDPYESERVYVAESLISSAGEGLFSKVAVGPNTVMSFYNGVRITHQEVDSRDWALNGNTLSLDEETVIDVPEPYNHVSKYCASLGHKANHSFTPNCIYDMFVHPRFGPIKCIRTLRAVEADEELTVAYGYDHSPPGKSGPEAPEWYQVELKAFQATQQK
Histone-lysine N-methyltransferase SETD2 (Homo sapiens), sequence (Q9BYW2 whole entry): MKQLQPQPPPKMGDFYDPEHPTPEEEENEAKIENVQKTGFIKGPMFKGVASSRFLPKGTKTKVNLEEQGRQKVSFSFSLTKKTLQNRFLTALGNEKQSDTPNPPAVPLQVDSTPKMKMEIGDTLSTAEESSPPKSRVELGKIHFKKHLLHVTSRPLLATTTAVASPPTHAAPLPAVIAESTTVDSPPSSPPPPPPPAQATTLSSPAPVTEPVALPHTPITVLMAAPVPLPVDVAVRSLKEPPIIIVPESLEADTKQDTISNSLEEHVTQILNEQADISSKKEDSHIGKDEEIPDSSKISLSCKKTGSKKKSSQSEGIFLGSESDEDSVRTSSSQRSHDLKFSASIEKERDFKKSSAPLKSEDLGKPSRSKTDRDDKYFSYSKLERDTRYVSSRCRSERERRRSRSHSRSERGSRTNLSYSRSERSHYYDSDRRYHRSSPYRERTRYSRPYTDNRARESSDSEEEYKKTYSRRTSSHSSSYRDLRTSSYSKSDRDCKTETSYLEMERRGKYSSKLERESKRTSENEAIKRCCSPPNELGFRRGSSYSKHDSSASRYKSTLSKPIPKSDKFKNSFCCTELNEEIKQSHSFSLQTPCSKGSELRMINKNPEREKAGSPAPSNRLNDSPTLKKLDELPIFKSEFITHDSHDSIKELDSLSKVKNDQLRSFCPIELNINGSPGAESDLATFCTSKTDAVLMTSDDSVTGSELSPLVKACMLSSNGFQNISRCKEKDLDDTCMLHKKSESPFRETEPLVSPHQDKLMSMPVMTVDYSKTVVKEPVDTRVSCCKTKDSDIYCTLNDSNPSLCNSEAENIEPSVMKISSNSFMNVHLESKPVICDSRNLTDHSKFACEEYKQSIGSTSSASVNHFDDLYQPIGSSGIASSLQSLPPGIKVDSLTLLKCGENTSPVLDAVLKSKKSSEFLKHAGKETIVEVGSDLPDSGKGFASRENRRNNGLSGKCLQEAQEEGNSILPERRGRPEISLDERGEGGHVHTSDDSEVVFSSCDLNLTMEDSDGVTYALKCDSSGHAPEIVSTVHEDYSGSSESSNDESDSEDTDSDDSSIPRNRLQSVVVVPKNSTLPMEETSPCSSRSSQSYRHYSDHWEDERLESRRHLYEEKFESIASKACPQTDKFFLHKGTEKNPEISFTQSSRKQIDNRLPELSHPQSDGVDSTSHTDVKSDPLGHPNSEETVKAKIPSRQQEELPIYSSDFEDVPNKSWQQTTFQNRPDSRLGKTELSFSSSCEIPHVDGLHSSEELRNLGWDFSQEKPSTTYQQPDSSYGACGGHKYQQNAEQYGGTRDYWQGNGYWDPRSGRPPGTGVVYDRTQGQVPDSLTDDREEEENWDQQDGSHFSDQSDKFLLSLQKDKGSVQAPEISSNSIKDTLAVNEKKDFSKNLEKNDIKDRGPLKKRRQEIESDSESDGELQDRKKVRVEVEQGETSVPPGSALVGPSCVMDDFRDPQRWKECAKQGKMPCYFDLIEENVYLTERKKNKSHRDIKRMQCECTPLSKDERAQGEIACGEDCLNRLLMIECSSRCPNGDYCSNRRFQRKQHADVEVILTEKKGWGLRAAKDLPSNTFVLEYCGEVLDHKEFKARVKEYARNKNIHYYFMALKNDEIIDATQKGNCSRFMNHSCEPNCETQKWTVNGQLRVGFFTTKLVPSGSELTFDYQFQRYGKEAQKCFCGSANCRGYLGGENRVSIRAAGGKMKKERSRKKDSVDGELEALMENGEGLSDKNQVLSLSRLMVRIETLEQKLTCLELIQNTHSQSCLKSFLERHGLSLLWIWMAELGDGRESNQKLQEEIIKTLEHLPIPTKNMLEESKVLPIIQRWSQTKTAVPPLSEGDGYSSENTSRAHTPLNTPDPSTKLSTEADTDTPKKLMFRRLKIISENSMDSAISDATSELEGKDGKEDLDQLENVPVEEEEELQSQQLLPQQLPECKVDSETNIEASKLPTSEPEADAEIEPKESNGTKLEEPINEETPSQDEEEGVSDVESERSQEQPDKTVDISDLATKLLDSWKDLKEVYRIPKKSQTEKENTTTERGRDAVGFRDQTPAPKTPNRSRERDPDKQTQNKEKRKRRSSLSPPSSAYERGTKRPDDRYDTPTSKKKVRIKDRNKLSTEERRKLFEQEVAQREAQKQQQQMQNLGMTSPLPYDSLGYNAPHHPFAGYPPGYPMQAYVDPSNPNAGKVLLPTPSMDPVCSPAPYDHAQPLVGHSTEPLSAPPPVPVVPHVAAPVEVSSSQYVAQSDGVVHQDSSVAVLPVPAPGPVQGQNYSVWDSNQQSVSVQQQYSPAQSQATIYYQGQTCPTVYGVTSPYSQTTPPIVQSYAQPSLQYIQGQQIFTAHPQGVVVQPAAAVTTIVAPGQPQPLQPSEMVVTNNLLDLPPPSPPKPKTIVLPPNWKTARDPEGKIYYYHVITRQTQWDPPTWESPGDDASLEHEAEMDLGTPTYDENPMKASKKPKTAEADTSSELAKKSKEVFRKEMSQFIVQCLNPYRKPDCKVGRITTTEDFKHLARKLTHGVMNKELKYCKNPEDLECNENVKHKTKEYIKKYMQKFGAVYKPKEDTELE
Histone-lysine N-methyltransferase NSD3 (Homo sapiens), sequence (Q9BZ95 whole entry): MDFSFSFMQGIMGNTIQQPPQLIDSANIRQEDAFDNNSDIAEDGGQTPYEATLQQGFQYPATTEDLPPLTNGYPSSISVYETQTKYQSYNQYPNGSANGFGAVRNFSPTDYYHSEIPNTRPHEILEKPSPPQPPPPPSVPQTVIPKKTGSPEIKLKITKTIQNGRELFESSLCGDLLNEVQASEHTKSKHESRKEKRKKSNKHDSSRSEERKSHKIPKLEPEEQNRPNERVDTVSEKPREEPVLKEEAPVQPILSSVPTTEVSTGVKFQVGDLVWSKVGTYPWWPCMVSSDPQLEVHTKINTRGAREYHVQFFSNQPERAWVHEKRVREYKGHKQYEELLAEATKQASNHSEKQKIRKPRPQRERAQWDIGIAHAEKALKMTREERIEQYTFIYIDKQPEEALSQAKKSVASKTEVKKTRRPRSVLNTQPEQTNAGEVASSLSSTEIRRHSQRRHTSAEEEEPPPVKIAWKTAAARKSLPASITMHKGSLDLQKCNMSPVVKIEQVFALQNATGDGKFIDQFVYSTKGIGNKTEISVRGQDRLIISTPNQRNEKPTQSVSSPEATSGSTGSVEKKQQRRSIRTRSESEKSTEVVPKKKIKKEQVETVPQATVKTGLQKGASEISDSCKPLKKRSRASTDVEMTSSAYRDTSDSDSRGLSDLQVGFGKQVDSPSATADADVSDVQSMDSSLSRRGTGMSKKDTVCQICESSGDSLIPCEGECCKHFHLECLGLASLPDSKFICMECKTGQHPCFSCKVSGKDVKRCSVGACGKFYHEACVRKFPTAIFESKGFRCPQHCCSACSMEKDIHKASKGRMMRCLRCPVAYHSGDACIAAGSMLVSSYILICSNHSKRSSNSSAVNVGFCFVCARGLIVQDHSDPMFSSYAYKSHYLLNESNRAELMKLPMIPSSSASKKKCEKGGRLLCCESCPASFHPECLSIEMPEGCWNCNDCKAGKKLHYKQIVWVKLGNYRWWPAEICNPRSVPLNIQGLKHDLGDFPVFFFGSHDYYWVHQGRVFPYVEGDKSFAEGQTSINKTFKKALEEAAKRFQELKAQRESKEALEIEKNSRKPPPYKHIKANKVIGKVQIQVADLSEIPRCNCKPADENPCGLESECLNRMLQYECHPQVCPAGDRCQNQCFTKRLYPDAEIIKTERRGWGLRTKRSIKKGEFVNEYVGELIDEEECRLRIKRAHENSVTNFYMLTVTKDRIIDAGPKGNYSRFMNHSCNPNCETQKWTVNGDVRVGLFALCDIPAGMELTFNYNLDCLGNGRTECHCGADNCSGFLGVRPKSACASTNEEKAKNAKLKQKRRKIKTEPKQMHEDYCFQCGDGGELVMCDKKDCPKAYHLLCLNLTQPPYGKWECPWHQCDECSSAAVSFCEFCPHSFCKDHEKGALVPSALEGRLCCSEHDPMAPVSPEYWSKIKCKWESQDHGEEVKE
Histone-lysine N-methyltransferase SUV39H2 (Homo sapiens), sequence (Q9H5I1 whole entry): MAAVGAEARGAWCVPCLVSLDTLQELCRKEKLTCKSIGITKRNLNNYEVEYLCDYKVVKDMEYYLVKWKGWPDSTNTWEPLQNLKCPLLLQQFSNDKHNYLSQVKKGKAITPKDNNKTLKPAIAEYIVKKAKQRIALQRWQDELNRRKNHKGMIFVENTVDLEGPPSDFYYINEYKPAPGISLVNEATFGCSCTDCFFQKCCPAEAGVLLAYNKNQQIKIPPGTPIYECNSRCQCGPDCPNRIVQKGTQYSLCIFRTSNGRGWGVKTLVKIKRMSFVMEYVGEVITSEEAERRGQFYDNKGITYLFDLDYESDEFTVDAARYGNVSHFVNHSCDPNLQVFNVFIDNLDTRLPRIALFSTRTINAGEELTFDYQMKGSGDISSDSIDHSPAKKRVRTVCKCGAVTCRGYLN
RNA 5'-monophosphate methyltransferase (Homo sapiens), sequence (Q7Z5W3 whole entry): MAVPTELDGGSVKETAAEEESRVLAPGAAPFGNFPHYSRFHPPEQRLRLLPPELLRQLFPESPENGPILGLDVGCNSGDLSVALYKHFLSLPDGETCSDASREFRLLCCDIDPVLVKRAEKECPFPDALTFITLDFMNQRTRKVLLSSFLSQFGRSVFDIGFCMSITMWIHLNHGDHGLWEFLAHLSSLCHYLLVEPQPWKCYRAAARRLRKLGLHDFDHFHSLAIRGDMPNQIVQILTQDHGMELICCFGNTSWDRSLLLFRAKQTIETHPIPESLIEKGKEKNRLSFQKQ

| Compound | inhibition [2] | inhibition [3] | inhibition [4] | Activity (MCF7) | inhibition [5] | Activity (PNT2) | inhibition [6] | inhibition [8] | inhibition [9] | inhibition [10] | inhibition [11] | inhibition [12] | inhibition [13] | inhibition [15] | inhibition [16] | inhibition [17] | inhibition [18] | inhibition [19] | inhibition [20] | inhibition [21] | other results |
| --- | --- | --- | --- | --- | --- | --- | --- | --- | --- | --- | --- | --- | --- | --- | --- | --- | --- | --- | --- | --- | --- |
| Cc1cc(C)cc([C@@H]2c3cc(C)ccc3NC(=O)CN2C(=O)c2ccc(Br)s2)c1 | inactive | inactive | inactive | Non-Toxic | inactive | Non-Toxic | inactive | inactive | inactive | inactive | inactive | inactive | inactive | inactive | inactive | inactive | inactive | inactive | inactive | inactive | inhibition (HEK293T [1]): 100%; inhibition (HEK293T [7]): 100%; Activity (HEK-293T [14]): Non-Toxic; inhibition [22]: inactive; inhibition [23]: inactive; inhibition [24]: inactive; inhibition [25]: inactive; inhibition [26]: inactive; inhibition [27]: inactive; inhibition [28]: inactive; inhibition [29]: inactive; inhibition [30]: inactive; inhibition [31]: inactive; inhibition [32]: inactive; inhibition [33]: inactive; inhibition [34]: inactive; inhibition [35]: inactive |
| Cc1cc(C)cc([C@H]2c3cc(C)ccc3NC(=O)CN2C(=O)c2ccc(Br)s2)c1 | inactive | inactive | inactive | Non-Toxic | inactive | Non-Toxic | inactive | inactive | inactive | inactive | inactive | inactive | inactive | inactive | inactive | inactive | inactive | inactive | inactive | inactive | Activity (HEK-293T [36]): Toxic; inhibition [22]: inactive; inhibition [23]: inactive; inhibition [24]: inactive; inhibition [25]: inactive; inhibition [26]: inactive; inhibition [27]: inactive; inhibition [28]: inactive; inhibition [29]: inactive; inhibition [30]: inactive; inhibition [31]: inactive; inhibition [32]: inactive; inhibition [33]: inactive; inhibition [34]: inactive; inhibition [35]: inactive |
| Cc1ccc2c(c1)[C@@H](c1ccc(F)cc1)N(C(=O)c1ccc(Br)o1)CC(=O)N2 | – | – | – | – | – | – | – | – | – | – | – | – | – | – | – | – | – | – | – | – | IC50 [37]: 46 µM; IC50 [38]: 41 µM; IC50 [39]: 17 µM |
| CNCCN1CCC(OCc2ccccc2)CC1 | – | – | – | – | – | – | – | – | – | – | – | – | – | – | – | – | – | – | – | – | IC50 [40]: 34 nM |
